Entries after “also recorded” stand apart in the source; their conditions may differ.
Columns and labels:
VDR [1] = target: T1, VDR (Homo sapiens, UniProt P11473); experiment: VDR ultrafiltration affinity assay; format: binding
T1 sequence (P11473 1-427): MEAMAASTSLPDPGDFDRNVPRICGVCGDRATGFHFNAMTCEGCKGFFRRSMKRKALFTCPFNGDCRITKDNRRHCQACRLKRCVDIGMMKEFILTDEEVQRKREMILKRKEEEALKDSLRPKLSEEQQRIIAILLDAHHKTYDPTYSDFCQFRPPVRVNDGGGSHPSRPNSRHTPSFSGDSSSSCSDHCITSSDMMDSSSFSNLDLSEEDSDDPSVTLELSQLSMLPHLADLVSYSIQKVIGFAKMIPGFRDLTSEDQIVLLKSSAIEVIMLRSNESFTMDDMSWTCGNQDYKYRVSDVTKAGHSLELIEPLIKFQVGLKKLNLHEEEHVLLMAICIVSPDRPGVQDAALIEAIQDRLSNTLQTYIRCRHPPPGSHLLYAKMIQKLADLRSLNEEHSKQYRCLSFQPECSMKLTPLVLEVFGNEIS
Outline: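 Commercial VDR in storage buffer incubated with test ligand for 30 min at 37 °C, dark, shaking. Ultrafiltered at 12,000 × g, 4 °C, rinsed with ice-cold 50 mM ammonium acetate, 0.1 mM NaCl, pH 8.0. Bound ligand released in methanol with genistein internal standard, dried under N2, analysed by LC-ion trap TOF MS, both polarities, m/z 100–1500. Controls were boiled hVDR or no protein, with lithocholic acid and curcumin as positives.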

[2] = cited from earlier work
VDR [3] = target: T1, VDR; experiment: Competitive binding against curcumin for VDR; settings: equimolar concentration
human RXRα = target: T2, human RXRα (Homo sapiens, UniProt P19793); experiment: RXRE-luciferase reporter gene assay; format: cell-based; settings: for Max IR: maximum induction ratio observed: compounds tested at variable concentrations
T2 sequence (P19793 1-462): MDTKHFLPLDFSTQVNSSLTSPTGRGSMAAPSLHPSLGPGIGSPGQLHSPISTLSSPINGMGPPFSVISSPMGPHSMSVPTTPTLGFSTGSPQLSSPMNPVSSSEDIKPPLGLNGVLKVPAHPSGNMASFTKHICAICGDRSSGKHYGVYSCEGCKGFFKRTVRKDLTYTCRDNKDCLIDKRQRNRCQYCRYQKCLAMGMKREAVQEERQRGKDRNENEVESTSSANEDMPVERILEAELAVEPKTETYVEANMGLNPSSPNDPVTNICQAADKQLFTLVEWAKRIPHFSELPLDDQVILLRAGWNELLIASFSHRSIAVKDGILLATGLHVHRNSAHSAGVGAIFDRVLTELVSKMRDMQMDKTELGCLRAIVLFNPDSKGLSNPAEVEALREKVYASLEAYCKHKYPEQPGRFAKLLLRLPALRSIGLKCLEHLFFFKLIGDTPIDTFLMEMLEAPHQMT

[4] = test system: MCF-7 breast cancer cells; settings: cited from earlier work
COS-1 cells = experiment: % Cell Survival; format: cell-based; settings: concentration not given

SMILES	Positive VDR signal (VDR [1])	RXR activity in words (active / inactive) (human RXRα)	other results
NCCCn1c2c(c3ccc(N)cc3c1=O)C(=O)c1ccccc1-2 [Compound 3, 3-Amino-6-(3'-aminopropyl)-5H-indeno[1,2-c]isoquinoline-5,11-(6H)dione]	1903415	high activity	metabolism of the ketone group [2]: metabolized to an alcohol, which renders the compound inactive; competition with curcumin for binding to VDR (VDR [3]): did not compete; apoptosis in MCF-7 cells [4]: induce apoptosis in MCF-7 breast cancer cells in a dose-dependent manner
CCOC(=O)CNc1ccc2c3c(n(CCCN)c(=O)c2c1)-c1ccccc1C3=O [Compound 62]	152467	–	–
NCCCn1c2c(c3ccccc3c1=O)C(=O)c1ccccc1-2 [Compound 79]	4013179	high activity	% Cell Survival (COS-1 cells; Table 3): 52.5%; EC50 (human RXRα): 10.2 µM
NCCCCn1c2c(c3ccccc3c1=O)C(=O)c1ccccc1-2 [Compound 80]	3320824	–	–
NCCCCCn1c2c(c3ccccc3c1=O)C(=O)c1ccccc1-2 [Compound 81]	7877048	–	–
NCCCCCCn1c2c(c3ccccc3c1=O)C(=O)c1ccccc1-2 [Compound 82]	9397620	–	–
CCCCn1c2c(c3ccccc3c1=O)C(=O)c1ccccc1-2 [Compound 109, 6-Butyl-5H-indeno[1,2-c]isoquinoline-5,11(6H)-dione]	–	inactive	–
CN(C)CCCn1c2c(c3ccc([N+](=O)[O-])cc3c1=O)C(=O)c1ccccc1-2 [Compound 113, 6-(3-(Dimethylamino)propyl)-3-nitro-5H-indeno[1,2-c]isoquinoline-5,11(6H)-dione]	–	detrimental for activity	Max IR: maximum induction ratio observed (human RXRα): NA (NA: Max IR not determined because IR < 2.)
O=C1c2ccccc2-c2c1c1ccc([N+](=O)[O-])cc1c(=O)n2CCCCO [Compound 120, 6-(4-Hydroxybutyl)-3-nitro-5H-indeno[1,2-c]isoquinoline-5,11(6H)-dione]	–	inactive	–
CN(C)CCCn1c2c(c3ccc(N)cc3c1=O)C(=O)c1ccccc1-2 [Compound 121, 3-Amino-6-(3-(dimethylamino)propyl)-5H-indeno[1,2-c]isoquinoline-5,11(6H)-dione]	2011978	high activity	–
Cl.NCCCn1c2c(c3ccc(N)cc3c1=O)Cc1ccccc1-2 [Compound 124, 3-Amino-6-(3-aminopropyl)-6,11-dihydro-5H-indeno[1,2-c]isoquinolin-5-one]	1422175	good activity	–
CNCCCn1c2c(c3ccc([N+](=O)[O-])cc3c1=O)C(=O)c1ccccc1-2 [Compound 125]	–	detrimental for activity	Max IR: maximum induction ratio observed (human RXRα): NA (NA: Max IR not determined because IR < 2.)
CNCCCn1c2c(c3ccc(N)cc3c1=O)C(=O)c1ccccc1-2 [Compound 126]	2155086	high activity	–
N#Cc1ccc2c3c(n(CCCn4ccnc4)c(=O)c2c1)-c1ccccc1C3=O [Compound 127]	–	inactive; also recorded: lack of activity	–
N#Cc1ccc2c3c(n(CCCN4CCOCC4)c(=O)c2c1)-c1ccccc1C3=O [Compound 128]	–	inactive; also recorded: lack of activity	–
CN(C)CCCn1c2c(c3ccc(C#N)cc3c1=O)C(=O)c1ccccc1-2 [Compound 129]	–	active	–
CC(=O)Nc1ccc2c3c(n(CCCN)c(=O)c2c1)-c1ccccc1C3=O [Compound 131]	4875144	–	–
CC(=O)Nc1ccc2c3c(n(CCCO)c(=O)c2c1)-c1ccccc1C3=O [Compound 132]	–	inactive	% Cell Survival (COS-1 cells; Table 7): 90.6%; Max IR: maximum induction ratio observed (human RXRα): NA (NA: Max IR not determined because IR < 2.)
O=C1c2ccccc2-c2c1c1ccc([N+](=O)[O-])cc1c(=O)n2CCCCl [Compound 133]	–	inactive	–
[N-]=[N+]=NCCCn1c2c(c3ccc([N+](=O)[O-])cc3c1=O)C(=O)c1ccccc1-2 [Compound 134]	–	inactive	–
NCCCn1c2c(c3ccc([N+](=O)[O-])cc3c1=O)C(=O)c1ccccc1-2 [Compound 135]	–	detrimental for activity	Max IR: maximum induction ratio observed (human RXRα): NA (NA: Max IR not determined because IR < 2.)
CC(C)(C)OC(=O)NCCCn1c2c(c3ccc(N)cc3c1=O)C(=O)c1ccccc1-2 [Compound 141]	–	inactivated	–
CC(=O)NCCCn1c2c(c3ccc([N+](=O)[O-])cc3c1=O)C(=O)c1ccccc1-2 [Compound 143]	–	detrimental for activity	–
CC(=O)NCCCn1c2c(c3ccc(N)cc3c1=O)C(=O)c1ccccc1-2 [Compound 144]	–	significantly reduced the IR	–
O=C1c2ccccc2-c2c1c1ccc([N+](=O)[O-])cc1c(=O)n2CCCO [Compound 145]	–	inactive	–
CN(C)c1ccc2c3c(n(CCCN)c(=O)c2c1)-c1ccccc1C3=O [Compound 149]	–	inactive	Max IR: maximum induction ratio observed (human RXRα): NA (NA: Max IR not determined because IR < 2.)
O=C1c2ccccc2-c2c1c1ccccc1c(=O)n2CCCO [Compound 151]	–	inactive	Max IR: maximum induction ratio observed (human RXRα): NA (NA: Max IR not determined because IR < 2.)
COc1cc2c3c(n(CCCN)c(=O)c2cc1OC)-c1ccc(F)cc1C3=O [Compound 160]	–	–	Max IR: maximum induction ratio observed (human RXRα): NA (NA: Max IR not determined because IR < 2.)
